Test results reported in ChEMBL document CHEMBL4765448, “Multiple biological active 4-aminopyrazoles containing trifluoromethyl and their 4-nitroso-precursors: Synthesis and evaluation” (Eur J Med Chem, 2020).
In brackets after ≈: the same amount, converted by molar mass. Several values for one entry are separate records, joined by “and”; a condition that tells them apart may be missing. Identical values can stand only once. Activity calls are given as the source filed them. No cut-off for these calls is given here.

Key:
[1] = system: Trichophyton interdigitale; experiment: Antifungal activity against Trichophyton mentagrophytes var. interdigitale; format: functional
Proteus vulgaris = experiment: Antibacterial activity against Proteus vulgaris; format: functional
Staphylococcus aureus [2] = experiment: Antibacterial activity against Staphylococcus aureus; format: functional
Staphylococcus aureus [3] = experiment: Antibacterial activity against methicillin resistant Staphylococcus aureus; format: functional
Microsporum canis = experiment: Antifungal activity against Microsporum canis; format: functional
Trichophyton violaceum = experiment: Antifungal activity against Trichophyton violaceum; format: functional
Rattus norvegicus [4] = experiment: Antiinflammatory activity in rat model of carrageenan-induced paw edema assessed as inhibition of hind paw swelling at 15 mg/kg, ip measured after 5 hrs; format: functional, organism-based
Trichophyton tonsurans = experiment: Antifungal activity against Trichophyton tonsurans; format: functional
Nannizzia gypsea = experiment: Antifungal activity against Trichophyton gypseum; format: functional
[5] = Antioxidant activity assessed as trolox equivalent of ABTS radical scavenging activity measured after 1 hr by UV-vis spectrophotometric method; format: functional
Procedure, shortened: (§1)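 ABTS cation-radical decolorization was read spectrophotometrically as the fall in absorbance after 1 h. Trolox was the reference. TEAC was taken as the ratio of concentration-response slopes, test/Trolox, and IC50 was also derived. Data are mean ± SEM, n = 3.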

Candida albicans = experiment: Antifungal activity against Candida albicans; format: functional
Shigella flexneri = experiment: Antibacterial activity against Shigella flexneri; format: functional
Rattus norvegicus [6] = experiment: Analgesic activity in rat assessed as prolongation of latency period at 15 mg/kg, ip measured after 1 hr by hot-plate test relative to control; format: functional
Procedure, shortened: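 Hot-plate test in rats. Compounds were given by intraperitoneal injection. Latency was read at 1 h and, for some compounds, also at 2 h after dosing. Results are expressed as % prolongation of the latent period versus vehicle-treated control. Significance was given as p-values.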

Escherichia coli = experiment: Antibacterial activity against Escherichia coli; format: functional
Klebsiella pneumoniae = experiment: Antibacterial activity against Klebsiella pneumoniae; format: functional
Trichophyton rubrum = experiment: Antifungal activity against Trichophyton rubrum; format: functional
Neisseria gonorrhoeae = experiment: Antibacterial activity against Neisseria gonorrhoeae; format: functional
Epidermophyton floccosum = experiment: Antifungal activity against Epidermophyton floccosum; format: functional
Pseudomonas aeruginosa = experiment: Antibacterial activity against Pseudomonas aeruginosa; format: functional
Citrobacter braakii = experiment: Antibacterial activity against Citrobacter braakii; format: functional
[7] = system: Mycobacterium tuberculosis; experiment: Antitubercular activity against Mycobacterium tuberculosis H37Rv; format: functional
Procedure, shortened: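 Mycobacterium tuberculosis strain H37Rv; minimum inhibitory concentration (MIC) taken as the lowest level needed to inhibit bacterial growth; isoniazid and pyrazinamide served as reference drugs.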

Serratia marcescens = experiment: Antibacterial activity against Serratia marcescens; format: functional
Rattus norvegicus [8] = experiment: Antiinflammatory activity in rat model of carrageenan-induced paw edema assessed as inhibition of hind paw swelling at 15 mg/kg, ip measured after 1 hr relative to control; format: functional
HeLa = experiment: Cytotoxicity against human HeLa cells; format: functional, cell-based; conditions: for IC50: Homo sapiens, HeLa, read-out: IC50
NHDF = experiment: Cytotoxicity against HDF cells; format: cell-based, Homo sapiens
Erythrocyte [9] = experiment: Antioxidant activity in human erythrocytes assessed as protection against AAPH-induced hemolysis at 50 uM preincubated for 20 mins followed by AAPH addition and measured after 2 hrs by spectrophotometric method relative to control; format: functional; conditions: time 140 min, 2.333 h
Procedure, shortened: (§2)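 Erythrocyte hemolysis assay with AAPH as the free-radical initiator, testing 50 and 400 µM. Results are expressed as relative protection of membranes against oxidative damage, each the mean of two independent experiments.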

Streptococcus pyogenes = experiment: Antibacterial activity against Streptococcus pyogenes; format: functional
[10] = Selectivity index, ratio of IC50 for HDF cells to IC50 for human HeLa cells; format: toxicity; conditions: HDF cells versus HeLa cells, read-out: Ratio IC50
[11] = Antioxidant activity assessed as ABTS radical scavenging activity measured after 1 hr by UV-vis spectrophotometric method; format: functional; procedure, shortened: as §1
Erythrocyte [12] = experiment: Antioxidant activity in human erythrocytes assessed as protection against AAPH-induced hemolysis at 400 uM preincubated for 20 mins followed by AAPH addition and measured after 2 hrs by spectrophotometric method relative to control; format: functional; conditions: time 140 min, 2.333 h; procedure, shortened: as §2
[13] = Antioxidant activity assessed as AAPH scavenging activity by measuring residual fluorescence at 50 uM measured at 1 min interval for 30 mins by ORAC fluorescein assay relative to control; format: functional
Procedure, shortened: (§3)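 ORAC-FL assay with fluorescein as the probe and AAPH as the peroxyl radical generator. The loss of fluorescence over time was followed, and the result is given as % fluorescence restored at 10 and 50 µM. Each value is the mean of two independent experiments.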

[14] = Antioxidant activity assessed as AAPH scavenging activity by measuring residual fluorescence at 10 uM measured at 1 min interval for 30 mins by ORAC fluorescein assay relative to control; format: functional; procedure, shortened: as §3

Row | Structure (SMILES) | MIC [1] [µg/mL] | MIC (Proteus vulgaris) [µg/mL] | MIC (Staphylococcus aureus [2]) [µg/mL] | MIC (Microsporum canis) [µg/mL] | MIC (Trichophyton violaceum) [µg/mL] | Activity (Rattus norvegicus [4]) | MIC (Trichophyton tonsurans) [µg/mL] | MIC (Nannizzia gypsea) [µg/mL] | Activity [5] | MIC (Candida albicans) | MIC (Shigella flexneri) [µg/mL] | MIC (Escherichia coli) [µg/mL] | MIC (Klebsiella pneumoniae) [µg/mL] | MIC (Trichophyton rubrum) [µg/mL] | MIC (Neisseria gonorrhoeae) [µg/mL] | MIC (Epidermophyton floccosum) [µg/mL] | MIC (Pseudomonas aeruginosa) [µg/mL] | MIC (Citrobacter braakii) [µg/mL] | MIC [7] [µg/mL] | MIC (Serratia marcescens) [µg/mL] | other results
1 | Cn1nc(C(F)(F)F)c(N=O)c1-c1ccco1 | 25 (≈ 102 µM) | > 500 | 15.6 (≈ 63.6 µM) | 12.5 (≈ 51 µM) | 6.25 (≈ 25.5 µM) | Active | 12.5 (≈ 51 µM) | 50 (≈ 204 µM) | 0.02 equiv | inactive | > 500 | > 500 | > 500 | 12.5 (≈ 51 µM) | 125 (≈ 510 µM) | 12.5 (≈ 51 µM) | > 500 | > 500 | 12.5 (≈ 51 µM) | > 500 | MIC (Staphylococcus aureus [3]): 31.2 µg/mL (≈ 127 µM); Activity (Rattus norvegicus [6]): inactive
2 | OC(Cn1cncn1)(Cn1cncn1)c1ccc(F)cc1F [FLUCONAZOLE] | > 100 | – | – | 100 (≈ 327 µM) | 100 (≈ 327 µM) | – | > 100 | 12.5 (≈ 40.8 µM) | – | > 100 µg/mL | – | – | – | 6.25 (≈ 20.4 µM) | – | – | – | – | – | – | –
3 | NNC(=O)c1ccncc1 [ISONIAZID] | – | – | – | – | – | – | – | – | – | – | – | – | – | – | – | – | – | – | 0.15 (≈ 1.09 µM) | – | –
4 | Cl.Nc1c(C(F)(F)F)n[nH]c1-c1ccccc1 | > 200 | > 250 | > 250 | > 200 | > 200 | – | > 200 | > 200 | – | > 200 µg/mL | > 250 | > 250 | > 250 | > 200 | 62.5 | > 200 | > 250 | > 250 | 6.2 | > 250 | inhibition in vivo at 15 mg/kg (Rattus norvegicus [8]): 44.8%; IC50 (HeLa): 1.86 µM; IC50 (NHDF; nhdf): Not Active; fold change (FC) (Erythrocyte [9]): 1.03; MIC (Streptococcus pyogenes): > 250 µg/mL; Activity (Rattus norvegicus [6]): 91.8%; selectivity ratio [10]: > 53.8; IC50 [11]: 41.8 µM; fold change (FC) (Erythrocyte [12]): 0.01
5 | O/N=C1\C(c2ccccc2)=NN(c2ccccc2)C1(O)C(F)(F)F (centres undefined) | 100 (≈ 298 µM) | > 250 | 31.2 (≈ 93.1 µM) | 100 (≈ 298 µM) | 100 (≈ 298 µM) | Active | 50 (≈ 149 µM) | 100 (≈ 298 µM) | 0.44 equiv | 50 µg/mL (≈ 149 µM) | > 250 | > 250 | > 250 | 25 (≈ 74.6 µM) | 31.2 (≈ 93.1 µM) | 100 (≈ 298 µM) | > 250 | > 250 | – | > 250 | MIC (Staphylococcus aureus [3]): 31.2 µg/mL (≈ 93.1 µM); MIC (Streptococcus pyogenes): > 250 µg/mL; IC50 [11]: 48.6 µM
6 | CC[C@@]1(O)C(=O)OCc2c1cc1n(c2=O)Cc2cc3ccccc3nc2-1 [CAMPTOTHECIN] | – | – | – | – | – | – | – | – | – | – | – | – | – | – | – | – | – | – | – | – | IC50 (HeLa): 1.66 µM; IC50 (NHDF; Homo sapiens, NHDF, read-out: IC50): 5.38 µM; selectivity ratio [10]: 3.24
7 | Cc1ccc(-c2c(N)c(C(F)(F)F)nn2-c2ccc(S(N)(=O)=O)cc2)cc1.Cl | 200 | > 250 | > 250 | 200 | > 200 | Active | > 200 | > 200 | – | > 200 µg/mL | > 250 | > 250 | > 250 | 200 | 250 | 200 | > 250 | > 250 | – | > 250 | Activity [13]: 47.1%; fold change (FC) (Erythrocyte [9]): 1.18; MIC (Streptococcus pyogenes): > 250 µg/mL; Activity (Rattus norvegicus [6]): inactive; Activity [14]: 14.6%; fold change (FC) (Erythrocyte [12]): 1.17
8 | NC(=O)c1cnccn1 [PYRAZINAMIDE] | – | – | – | – | – | – | – | – | – | – | – | – | – | – | – | – | – | – | 12.5 (≈ 102 µM) | – | –
9 | CCC(C)n1ncn(-c2ccc(N3CCN(c4ccc(OCC5COC(Cn6cncn6)(c6ccc(Cl)cc6Cl)O5)cc4)CC3)cc2)c1=O (centres undefined) [ITRACONAZOLE] | 0.095 (≈ 0.135 µM) | – | – | > 100 | 0.19 (≈ 0.269 µM) | – | 0.19 (≈ 0.269 µM) | 0.06 (≈ 0.085 µM) | – | > 100 µg/mL | – | – | – | 0.06 (≈ 0.085 µM) | – | 0.19 (≈ 0.269 µM) | – | – | – | – | –
10 | Nc1c(C(F)(F)F)n[nH]c1-c1cccs1 | – | – | – | – | – | Active | – | – | 1.22 equiv and 1.1 equiv | – | – | – | – | – | – | – | – | – | – | – | Activity [13]: 14% and 21.8%; Activity [14]: 52.5% and 52.6%
11 | Cl.Cn1nc(C(F)(F)F)c(N)c1-c1cccs1 | 200 | > 250 | > 250 | > 200 | > 200 | Active | > 200 | > 200 | 0.1 equiv | > 200 µg/mL | > 250 | > 250 | > 250 | > 200 | > 250 | > 200 | > 250 | > 250 | 12.5 | > 250 | Activity (HeLa): Dose-dependent effect; IC50 (HeLa): 48.7 µM; IC50 (NHDF; nhdf): Not Active; MIC (Streptococcus pyogenes): > 250 µg/mL; selectivity ratio [10]: > 2.05
